Series [1] has as its target Peptidyl-prolyl cis-trans isomerase F, mitochondrial (Mus musculus) (UniProt Q99KR7). Put plainly: Inhibition of cyclophilin D in mouse brain cortical mitochondria assessed as suppression of calcium-induced mitochondrial swelling incubated for 5 mins by spectrophotometric analysis. The essentials:
(§1)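 Cortical mitochondria isolated from mice (100 μg) kept on ice for 5 min with or without inhibitor. Swelling then triggered by adding 200 μM Ca2+ to the reaction buffer and compared with vehicle-treated mitochondria.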

In series [2] the test system is SK-N-SH. Put plainly: Effect on cytochrome c oxidase activity in human SK-N-SH cells at 10 to 20 uM after 48 hrs by spectrophotometrical analysis. Type of series: ADME, cell-based. The essentials: (§2)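 SK-N-SH cells given 5 μM oligomeric Aβ1–42 together with 10 or 20 μM inhibitor, 1 μM CsA, or vehicle. Controls were Aβ alone and cells without Aβ. After 48 h, ATP level or CcO enzymatic activity measured in cell lysates.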

Series [3] has as its system SK-N-SH. The series can be described thus: Effect on ATP level in human SK-N-SH cells at 10 to 20 uM after 48 hrs by bioluminescence analysis. Type of series: ADME, cell-based. The essentials:
as §2

Series [4] deals with SK-N-SH. Put plainly: Cytotoxicty against human SK-N-SH cells at 5 to 100 uM after 48 hrs by MTT assay. It counts as cell-based. The essentials:
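SK-N-SH cells exposed at 37 °C for 48 h to 0, 5, 10, 25, 50 or 100 μM inhibitor diluted in culture medium, with vehicle as 0. Survival and toxicity read by MTT reduction.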

Series [5] in a line: Effect on mouse brain cortical mitochondrial swelling at 10 to 100 uM incubated for 5 mins by spectrophotometric analysis. Type of series: ADME, Mitochondria. The essentials:
as §1

Peptidyl-prolyl cis-trans isomerase F, mitochondrial (Mus musculus), sequence (Q99KR7 whole entry): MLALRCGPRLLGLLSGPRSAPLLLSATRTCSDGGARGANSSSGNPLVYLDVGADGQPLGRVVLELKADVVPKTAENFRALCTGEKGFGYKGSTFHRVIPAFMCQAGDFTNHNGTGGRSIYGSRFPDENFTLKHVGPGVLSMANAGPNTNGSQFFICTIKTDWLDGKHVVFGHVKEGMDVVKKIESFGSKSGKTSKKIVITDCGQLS

In the case of `Cc1nc(-c2ccc(OCC(C)C)c(C#N)c2)sc1C(=O)Nc1ccc(S(N)(=O)=O)cc1`, the inhibition entry in series [1] was “Dose-dependent effect”. In addition, the Activity entry (in the series with SK-N-SH [2]; in the series on SK-N-SH [3]; with SK-N-SH [4]; in series [5]) was “Non-toxic” each time.

These data come from ChEMBL document CHEMBL3804783, “Identification of a Small Molecule Cyclophilin D Inhibitor for Rescuing Aβ-Mediated Mitochondrial Dysfunction” (ACS Med Chem Lett, 2016).
